Tests used:
[1] = Drug level in anesthetized Sprague-Dawley rat assessed end of infusion plasma concentration at 10 mg/kg after 90 mins; assay type: ADME, organism-based; set-up: dose 10 mg/kg; conditions: iv
In short: (§1)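 Inactin-anesthetized rats; femoral artery catheters for MAP, HR and blood sampling; femoral vein for dosing and saline; LV transducer catheter for LVP/dP/dt. PVR = MAP/PBF. After 30-min control period, vehicle (10% DMSO/PEG400, 1 mL/kg) or compound infused i.v. as three ascending doses, 3, 10, 30 mg/kg, each over 30 min. Changes versus time 0 baseline; mean of three animals.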

Rattus norvegicus [2] = assay: Hemodynamic effect in anesthetized Sprague-Dawley rat assessed as decrease in mean arterial pressure at 10 mg/kg after 90 mins; assay type: functional, Artery; set-up: scale not given: the % may be the effect or the level left; in short: as §1
Rattus norvegicus [3] = assay: Hemodynamic effect in anesthetized Sprague-Dawley rat assessed as decrease in heart rate at 10 mg/kg after 90 mins; assay type: functional; set-up: scale not given: the % may be the effect or the level left; in short: as §1
Rattus norvegicus [4] = assay: Hemodynamic effect in anesthetized Sprague-Dawley rat assessed as increase in cardiac contractility at 10 mg/kg after 90 mins; assay type: functional, Heart; in short: as §1
Rattus norvegicus [5] = assay: Hemodynamic effect in anesthetized Sprague-Dawley rat assessed as decrease in peripheral vascular resistance at 10 mg/kg after 90 mins; assay type: functional; set-up: scale not given: the % may be the effect or the level left; in short: as §1
[6] = target: Mitogen-activated protein kinase 8 (Homo sapiens, UniProt P45983); assay: Inhibition of JNK1
Chain of Mitogen-activated protein kinase 8 (P45983 whole entry): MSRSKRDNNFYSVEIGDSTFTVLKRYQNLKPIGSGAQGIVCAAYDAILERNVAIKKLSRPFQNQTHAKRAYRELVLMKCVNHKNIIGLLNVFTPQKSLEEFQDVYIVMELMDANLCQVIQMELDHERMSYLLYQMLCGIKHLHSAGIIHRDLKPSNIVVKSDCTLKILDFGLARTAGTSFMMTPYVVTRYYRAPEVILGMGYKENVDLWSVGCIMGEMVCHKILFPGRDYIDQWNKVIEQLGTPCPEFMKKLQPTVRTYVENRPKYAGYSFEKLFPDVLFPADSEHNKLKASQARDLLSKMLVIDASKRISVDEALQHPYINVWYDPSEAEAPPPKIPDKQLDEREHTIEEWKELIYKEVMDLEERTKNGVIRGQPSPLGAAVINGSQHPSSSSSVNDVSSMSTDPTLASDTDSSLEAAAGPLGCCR

CCCn1c(C2CCNCC2)nc(-c2ccc(Cl)c(Cl)c2)c1-c1ccnc(NC2CCCCC2)n1
concentration at 1.5 h [1]: 9000 ng/mL
Activity (Rattus norvegicus [2]): 30%
Activity (Rattus norvegicus [3]): 22%

CC(C)Oc1nc(C(=O)N(C)Cc2ccc(S(C)(=O)=O)cc2)cc(N)c1C#N
concentration at 1.5 h [1]: 23600 ng/mL
Activity (Rattus norvegicus [4]): 41%
Activity (Rattus norvegicus [5]): 46%
IC50 [6]: 6400 nM

CCOc1nc(C(=O)NCc2ccc([S+]([O-])c3ccccc3)cc2)cc(N)c1C#N (stereo not drawn)
Activity (Rattus norvegicus [2]): 24%
Activity (Rattus norvegicus [4]): 24%
IC50 [6]: 50 nM

CCOc1nc(C(=O)NCCNc2ccc([N+](=O)[O-])cn2)cc(N)c1C#N
Activity (Rattus norvegicus [2]): 20%
Activity (Rattus norvegicus [4]): 12%
IC50 [6]: 61 nM

CCOc1nc(C(=O)NCc2cnccc2Cl)cc(N)c1C#N
Activity (Rattus norvegicus [2]): 23%
Activity (Rattus norvegicus [4]): < -15%
IC50 [6]: 30 nM

CC(C)Oc1nc(C(=O)NCc2ccc(S(C)(=O)=O)cc2)cc(O)c1C#N
concentration at 1.5 h [1]: 39900 ng/mL
Activity (Rattus norvegicus [2]): <15%
IC50 [6]: > 10000 nM

CCOc1nc(C(=O)NCc2ccc(S(C)(=O)=O)cc2)cc(N)c1Cl
concentration at 1.5 h [1]: 14700 ng/mL
Activity (Rattus norvegicus [2]): 20%
Activity (Rattus norvegicus [3]): <15%
Activity (Rattus norvegicus [4]): <15%
Activity (Rattus norvegicus [5]): 51%

COc1cc[nH]c1/C=C1\C(=O)Nc2cccc(C#CC(O)c3ccc(OCCCN(C)C)cc3)c21 (stereo not drawn)
Activity (Rattus norvegicus [2]): 23%
Activity (Rattus norvegicus [3]): 11%
Activity (Rattus norvegicus [4]): -20%
IC50 [6]: 34 nM

CCOc1nc(C(=O)NCc2ccc(S(=O)(=O)c3ccccc3)cc2)cc(N)c1C#N
Activity (Rattus norvegicus [2]): 24%
Activity (Rattus norvegicus [3]): 11%
IC50 [6]: 130 nM

CS(=O)(=O)c1ccc(CNC(=O)c2cc(N)c(C#N)c(OCC3CC3)n2)cc1
concentration at 1.5 h [1]: 8200 ng/mL
Activity (Rattus norvegicus [2]): 24%

CS(=O)(=O)c1ccc(CNC(=O)c2cc(N)c(C#N)c(-c3ccsc3)n2)cc1
Activity (Rattus norvegicus [2]): 23%

CCOc1nc(C(=O)NCc2ccc(S(C)(=O)=O)cc2)cc(N)c1C#N
concentration at 1.5 h [1]: 19300 ng/mL
Activity (Rattus norvegicus [2]): 41%
Activity (Rattus norvegicus [3]): <15%
Activity (Rattus norvegicus [4]): <15%
Activity (Rattus norvegicus [5]): 25%

CS(=O)(=O)c1ccc(CNC(=O)c2cc(N)c(C#N)c(NC3CCCC3)n2)cc1
concentration at 1.5 h [1]: 10500 ng/mL
Activity (Rattus norvegicus [2]): 18%
Activity (Rattus norvegicus [3]): 6%
Activity (Rattus norvegicus [4]): 13%

Reference: ChEMBL document CHEMBL1138387, “Hemodynamic effects of potent and selective JNK inhibitors in anesthetized rats: implication for targeting protein kinases in metabolic diseases” (Bioorg Med Chem Lett, 2007)
